Results taken from ChEMBL document CHEMBL6083224, “A novel aurone RNA CAG binder inhibits the huntingtin RNA-protein interaction” (RSC Med Chem, 2024).
Active and inactive are the calls of the source. No cut-off for these calls is given here.

What was measured:
Assay type in all cases: nucleic-acid assay
r(CUG) repeat expansion = assay: Binding affinity to CUG (5-GGUCGCUGCUGCACGAAAGUGCUGCUGCGACC-3) RNA (unknown origin) assessed as change in fluorescence intensity
TAR RNA = assay: Binding affinity to HIV-1 TAR (5-GGCAGAUCUGAGCCUGGGAGCUCUCUGCC-3) RNA assessed as change in fluorescence intensity; settings: Human immunodeficiency virus 1
[1] = system: Rev responsive element (RRE) RNA; assay: Binding affinity to HIV-1 RRE-IIB (5-GGUCUGGGCGCAGCGCAAGCUGACGGUACAGGCC-3) RNA assessed as change in fluorescence intensity; settings: Human immunodeficiency virus 1
CAG repeat expansion [2] = assay: Binding affinity to CAG (5-GCAGCAGCUUCGGCAGCAGC-3) repeat RNA (unknown origin) assessed as hypochromic red shift by spectrophotometric analysis
Outline: (§1)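 The compound was titrated with RNA, and electronic absorption spectra were recorded on a two-beam UV-vis spectrophotometer. Binding constants were calculated from the spectrophotometric titration data.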

CAG repeat expansion [3] = assay: Binding affinity to CAG (5-GCAGCAGCUUCGGCAGCAGC-3) repeat RNA (unknown origin) assessed as binding constant; outline: as §1
CAG repeat expansion [4] = assay: Binding affinity to HTT exon 1 (CAG)51 repeat RNA (unknown origin) assessed as reduction in human MID1 binding to HTT exon 1 (CAG)51 repeat RNA at 100 uM by Western blot analysis
Outline: (§2)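 Biotinylated RNA was folded in 10 mM Tris pH 7, 100 mM KCl, 10 mM MgCl₂ (72 °C for 10 min, then cooled to room temperature). 80 pmol of RNA was loaded onto streptavidin-agarose beads in buffer D for 30 min at room temperature. HEK293T protein extract was bound overnight at 4 °C. After washes, bound proteins were eluted at 95 °C for 10 min, and MID1 was detected by anti-MID1 western blot.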

CAG repeat expansion [5] = assay: Binding affinity to HTT exon 1 (CAG)51 repeat RNA (unknown origin) assessed as reduction in human MID1 binding to HTT exon 1 (CAG)51 repeat RNA by Western blot analysis; settings: dose 1-100 µM; outline: as §2
CAG repeat expansion [6] = assay: Binding affinity to CAG (5-GCAGCAGCUUCGGCAGCAGC-3) repeat RNA (unknown origin) by spectrophotometric analysis; outline: as §1

Activity (r(CUG) repeat expansion) | Activity (TAR RNA) | Activity [1] | Activity (CAG repeat expansion [2]) | K (CAG repeat expansion [3]) | Activity (CAG repeat expansion [4]) | Activity (CAG repeat expansion [5]) | Activity (CAG repeat expansion [6]) | SMILES
No effect | No effect | No effect | Active | 1.4 10^5/M | Active | Dose-dependent-effect | – | CN(C)CCOc1ccc(/C=C2\Oc3cc(OCCN(C)C)ccc3C2=O)cc1
inactive | Active | Active | – | – | inactive | – | inactive | O=C1/C(=C/c2c3ccccc3cc3ccccc23)Oc2ccccc21
